Marks after values point to notes of the source that are not given here.
Columns and labels:
[1] = test system: advanced/metastatic solid tumors; assay: Antitumor activity; type: in vivo, human
In short: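 Adults (≥18 y) with relapsed or refractory solid tumours and no standard therapy, ECOG 0–1, take the test compound as capsules orally once daily for 7 consecutive days in 2-week cycles (S1). Patients stay on study until progression, refusal or unacceptable toxicity. Disease is assessed by RECIST every 8 weeks and at study discontinuation.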

CDK2 = conditions: cited from earlier work
animals = conditions: high single or repeated doses; cited from earlier work
CDK7 = conditions: cited from earlier work
CDK1 = conditions: cited from earlier work
CDK2/Cyclin A complex = conditions: read-out: IC50, CDK2/Cyclin A complex; cited from earlier work
[2] = test system: patients with advanced/metastatic solid tumors; assay: Phase I safety: adverse events; type: in vivo, human; conditions: for dose-limiting toxicities (DLTs): all doses
CDK4 = conditions: cited from earlier work
[3] = test system: CDK related biomarkers Cyclin A2, Cyclin B1 and Ki67; assay: Pharmacodynamics: qRT-PCR on skin biopsies; type: in vivo, human; conditions: pre- vs post-treatment
CDK5 = conditions: cited from earlier work

CNC(=O)c1nn(C)c2c1C(C)(C)Cc1cnc(Nc3ccc(N4CCN(C)CC4)cc3)nc1-2 [PHA-848125AC, N,1,4,4-tetramethyl-8-{[4-(4-methylpiperazin-1-yl)phenyl]amino}-4,5-dihydro-1H-pyrazolo [4,3-h]quinazoline-3-carboxamide]
duration of stabilization ([1]; CRC patient, 150 mg/day, S1): 55.6 weeks
duration of stabilization ([1]; NSCLC patient, 200 mg/day, S1): 24.6 weeks
objective response ([1]; S1): No objective response
patients discontinued for lack of efficacy ([1]; S1 N=22): 81.8%
patients discontinued for lack of efficacy ([1]; S2 N=15): 86.7%
duration of stabilization ([1]; carcinoid patient, 180 mg/day, S2): 29.1 weeks
duration of stabilization ([1]; pancreatic adenocarcinoma patient, 180 mg/day, S2): 39.3 weeks
inhibitory activity towards CDK2 (CDK2): inhibitory activity
neurological effects in animals (animals): tremors and increased reactivity to external stimuli
inhibitory activity towards CDK7 (CDK7): inhibitory activity
inhibitory activity towards CDK1 (CDK1): inhibitory activity
IC50 (CDK2/Cyclin A complex): 45 nM
ERG findings during treatment ([2]; S1): No abnormal ERG findings
doses at which DLTs≥Grade 3 were noted ([2]; S1): ≥ 200 mg/day
Any drug-related adverse event, CTC Grade 1–4: patients ([2]; S1 50 mg/day N=3, all cycles): 3
Nausea, drug-related, CTC Grade 1–4: patients ([2]; S1 50 mg/day N=3, all cycles): 1
Any drug-related adverse event, CTC Grade 1–4: patients ([2]; S1 100 mg/day N=6, all cycles): 6
Any drug-related adverse event, CTC Grade 3–4: patients ([2]; S1 100 mg/day N=6, all cycles): 1
Decreased Hb, drug-related, CTC Grade 1–4: patients ([2]; S1 100 mg/day N=6, all cycles): 1
Decreased Hb, drug-related, CTC Grade 3–4: patients ([2]; S1 100 mg/day N=6, all cycles): 1
Diarrhea, drug-related, CTC Grade 1–4: patients ([2]; S1 100 mg/day N=6, all cycles): 1
Fatigue, drug-related, CTC Grade 1–4: patients ([2]; S1 100 mg/day N=6, all cycles): 2
Fatigue, drug-related, CTC Grade 3–4: patients ([2]; S1 100 mg/day N=6, all cycles): 1
Nausea, drug-related, CTC Grade 1–4: patients ([2]; S1 100 mg/day N=6, all cycles): 3
Tremor, drug-related, CTC Grade 1–4: patients ([2]; S1 100 mg/day N=6, all cycles): 2
Vomiting, drug-related, CTC Grade 1–4: patients ([2]; S1 100 mg/day N=6, all cycles): 3
DLT events ([2]; S1 200 mg/day): Grade 3 ataxia and Grade 2–3 tremors
Any drug-related adverse event, CTC Grade 1–4: patients ([2]; S1 200 mg/day N=6, all cycles): 6
Any drug-related adverse event, CTC Grade 3–4: patients ([2]; S1 200 mg/day N=6, all cycles): 5
Ataxia, drug-related, CTC Grade 1–4: patients ([2]; S1 200 mg/day N=6, all cycles): 3
Ataxia, drug-related, CTC Grade 3–4: patients ([2]; S1 200 mg/day N=6, all cycles): 3
Diarrhea, drug-related, CTC Grade 1–4: patients ([2]; S1 200 mg/day N=6, all cycles): 5
Diarrhea, drug-related, CTC Grade 3–4: patients ([2]; S1 200 mg/day N=6, all cycles): 1
Dizziness, drug-related, CTC Grade 1–4: patients ([2]; S1 200 mg/day N=6, all cycles): 1
Fatigue, drug-related, CTC Grade 1–4: patients ([2]; S1 200 mg/day N=6, all cycles): 2
Increased ALT, drug-related, CTC Grade 1–4: patients ([2]; S1 200 mg/day N=6, all cycles): 1
Increased ALT, drug-related, CTC Grade 3–4: patients ([2]; S1 200 mg/day N=6, all cycles): 1
Nausea, drug-related, CTC Grade 1–4: patients ([2]; S1 200 mg/day N=6, all cycles): 4
Neutropenia, drug-related, CTC Grade 1–4: patients ([2]; S1 200 mg/day N=6, all cycles): 1
Neutropenia, drug-related, CTC Grade 3–4: patients ([2]; S1 200 mg/day N=6, all cycles): 1
Syncope, drug-related, CTC Grade 1–4: patients ([2]; S1 200 mg/day N=6, all cycles): 1
Syncope, drug-related, CTC Grade 3–4: patients ([2]; S1 200 mg/day N=6, all cycles): 1
Tremor, drug-related, CTC Grade 1–4: patients ([2]; S1 200 mg/day N=6, all cycles): 4
Tremor, drug-related, CTC Grade 3–4: patients ([2]; S1 200 mg/day N=6, all cycles): 2
Vomiting, drug-related, CTC Grade 1–4: patients ([2]; S1 200 mg/day N=6, all cycles): 4
Any drug-related adverse event, CTC Grade 1–4: patients ([2]; S1 300 mg/day N=1, all cycles): 1
Any drug-related adverse event, CTC Grade 3–4: patients ([2]; S1 300 mg/day N=1, all cycles): 1
Ataxia, drug-related, CTC Grade 1–4: patients ([2]; S1 300 mg/day N=1, all cycles): 1
Ataxia, drug-related, CTC Grade 3–4: patients ([2]; S1 300 mg/day N=1, all cycles): 1
Dehydration, drug-related, CTC Grade 1–4: patients ([2]; S1 300 mg/day N=1, all cycles): 1
Diarrhea, drug-related, CTC Grade 1–4: patients ([2]; S1 300 mg/day N=1, all cycles): 1
Dizziness, drug-related, CTC Grade 1–4: patients ([2]; S1 300 mg/day N=1, all cycles): 1
Fatigue, drug-related, CTC Grade 1–4: patients ([2]; S1 300 mg/day N=1, all cycles): 1
Nausea, drug-related, CTC Grade 1–4: patients ([2]; S1 300 mg/day N=1, all cycles): 1
Tremor, drug-related, CTC Grade 1–4: patients ([2]; S1 300 mg/day N=1, all cycles): 1
Vomiting, drug-related, CTC Grade 1–4: patients ([2]; S1 300 mg/day N=1, all cycles): 1
dose-limiting toxicities (DLTs) ([2]; S1 (7 days on/7 days off q2wks)): ataxia (Grade 2–4) and tremors (Grade 2–3)
patients with drug-related eye disorders ([2]; S1, single patient, Grade 1 increased lacrimation): 4.5%
patients discontinued due to adverse events ([2]; S1 N=22): 13.6%
ataxia ([2]; S2): not observed
fundoscopy and ERG abnormalities during treatment ([2]; S2): neither clinically relevant abnormality at fundoscopy nor ERG abnormalities
Anemia, drug-related, CTC Grade 1–4: patients ([2]; S2 150 mg/day N=5, all cycles): 2
Any drug-related adverse event, CTC Grade 1–4: patients ([2]; S2 150 mg/day N=5, all cycles): 5
Any drug-related adverse event, CTC Grade 3–4: patients ([2]; S2 150 mg/day N=5, all cycles): 4
Diarrhea, drug-related, CTC Grade 1–4: patients ([2]; S2 150 mg/day N=5, all cycles): 3
Hypokalemia, drug-related, CTC Grade 1–4: patients ([2]; S2 150 mg/day N=5, all cycles): 1
Hypokalemia, drug-related, CTC Grade 3–4: patients ([2]; S2 150 mg/day N=5, all cycles): 1
Increased ALT, drug-related, CTC Grade 1–4: patients ([2]; S2 150 mg/day N=5, all cycles): 1
Increased ALT, drug-related, CTC Grade 3–4: patients ([2]; S2 150 mg/day N=5, all cycles): 1
Increased Lipase, drug-related, CTC Grade 1–4: patients ([2]; S2 150 mg/day N=5, all cycles): 1
Increased Lipase, drug-related, CTC Grade 3–4: patients ([2]; S2 150 mg/day N=5, all cycles): 1
Nausea, drug-related, CTC Grade 1–4: patients ([2]; S2 150 mg/day N=5, all cycles): 3
Neutropenia, drug-related, CTC Grade 1–4: patients ([2]; S2 150 mg/day N=5, all cycles): 1
Tremor, drug-related, CTC Grade 1–4: patients ([2]; S2 150 mg/day N=5, all cycles): 3
Vomiting, drug-related, CTC Grade 1–4: patients ([2]; S2 150 mg/day N=5, all cycles): 2
Vomiting, drug-related, CTC Grade 3–4: patients ([2]; S2 150 mg/day N=5, all cycles): 1
Anemia, drug-related, CTC Grade 1–4: patients ([2]; S2 200 mg/day N=4, all cycles): 2
Any drug-related adverse event, CTC Grade 1–4: patients ([2]; S2 200 mg/day N=4, all cycles): 4
Any drug-related adverse event, CTC Grade 3–4: patients ([2]; S2 200 mg/day N=4, all cycles): 2
Dehydration, drug-related, CTC Grade 1–4: patients ([2]; S2 200 mg/day N=4, all cycles): 1
Diarrhea, drug-related, CTC Grade 1–4: patients ([2]; S2 200 mg/day N=4, all cycles): 3
Diarrhea, drug-related, CTC Grade 3–4: patients ([2]; S2 200 mg/day N=4, all cycles): 1
Dizziness, drug-related, CTC Grade 1–4: patients ([2]; S2 200 mg/day N=4, all cycles): 2
Fatigue, drug-related, CTC Grade 1–4: patients ([2]; S2 200 mg/day N=4, all cycles): 3
Nausea, drug-related, CTC Grade 1–4: patients ([2]; S2 200 mg/day N=4, all cycles): 1
Neutropenia, drug-related, CTC Grade 1–4: patients ([2]; S2 200 mg/day N=4, all cycles): 1
Tremor, drug-related, CTC Grade 1–4: patients ([2]; S2 200 mg/day N=4, all cycles): 2
Tremor, drug-related, CTC Grade 3–4: patients ([2]; S2 200 mg/day N=4, all cycles): 1
Vomiting, drug-related, CTC Grade 1–4: patients ([2]; S2 200 mg/day N=4, all cycles): 1
dose-limiting toxicities (DLTs) ([2]; S2 (4 days on/3 days off × 3wks q4wks)): tremors (Grade 2–3), elevated lipase (Grade 3), increased creatinine (Grade 2), and nausea and vomiting (Grade 3)
patients discontinued due to adverse events ([2]; S2 N=15): 13.3 ^a %
blood chemistry and hematology abnormalities ([2]; any schedule, except lymphocytopenia): No significant blood chemistry and hematology abnormalities
doses at which tremors and ataxia were dose-limiting ([2]; both schedules): > 150 mg/day
lymphocytopenia occurrence ([2]; both schedules): half of cases
on study deaths ([2]; both schedules): No on study deaths
effects on coagulation, blood pressure, ECGs ([2]; in vivo): did not cause significant effects
recommended phase II dose (RP2D) ([2]; oral, both schedules (S1 and S2)): 150 mg/day
inhibitory activity towards CDK4 (CDK4): inhibitory activity
modulation of CDK related biomarkers Cyclin A2, Cyclin B1 and Ki67 [3]: down modulation
inhibitory activity towards CDK5 (CDK5): inhibitory activity

From PMC3561458 (Investigational new drugs, 2011)
